Test results taken from PubChem BioAssay.
Results filed as inconclusive are left out. Active and inactive are the calls of the source.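 Rule for the calls, unless noted: active = viability increase at or above a cutoff of the median across tested compounds plus 3 SD (cut at about 8.5% in these data, passing the limit was not always enough); inconclusive = some gains above the cutoff, reason not given; inactive = the rest.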

Tests used:
[1] = S. cerevisiae growth inhibition in permissive medium (OD615), pilot counter-assay for S. cerevisiae lifespan shortening project, permissive growth control (AID 705;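 active = growth inhibition above 25% in both replicates, a cutoff set 3 SD above the mean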); conditions: OD615, 24 h, at 10 µM, active compounds read high
Procedure, shortened: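 Test system: Saccharomyces cerevisiae strain carrying genetically modified DeaD replicative-lifespan system; buffer or medium: SC raffinose/galactose permissive medium; dosing: one dose 10 µM, DMSO 0.25% final; times: 24 h exposure, 30 °C; measured by: OD at 615 nm; read-out basis: growth inhibition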

[2] = S. cerevisiae growth inhibition in restrictive medium, OD615, pilot screen, restrictive growth control, yeast lifespan reduction project (AID 706;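 active = growth inhibition above a set limit, 3 SD over mean compound inhibition, in both replicates, cut at about 43% in these data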;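 note: modified DeaD lifespan yeast strain shifted to restrictive glucose medium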); conditions: OD615, 48 h, at 10 µM, active compounds read high
Procedure, shortened: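 material = engineered S. cerevisiae DeaD strain | buffer or medium = glucose-based CSMM-D restrictive medium | dosing = one concentration, 10 µM final, 0.25% DMSO | schedule = 4 h pre-growth plus 48 h compound exposure, 30 °C | detection = OD615 absorbance reading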

[3] = doxorubicin toxicity protection in MRP-1 cells – H69AR cells, CellTiter-Glo, duplicate, MRP-1 activator project, pilot screen (AID 807); conditions: H69AR viability with doxorubicin, CellTiter-Glo luminescence; at 10 µM; active compounds read high;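 note: compound pretreatment 18-22 h then 72 h combined with doxorubicin; 0% = doxorubicin alone and 100% = vehicle without doxorubicin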
[4] = viability of PTEN-null HCT116 cells – cell-based, HCT116 clonal line, CellTiter-Glo, pilot screen (AID 824;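 active = viability at or below 27.92% in each of two runs, the all-compound median minus 4 SD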;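 note: 0% = 20 µM Hyamine control and 100% = vehicle cell control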); conditions: HCT116 PTEN-deleted viability, 60 h, at 10 µM, active compounds read low
[5] = RAM pathway blockade in budding yeast – dse1pr::URA3 reporter, 5-FOA selection, pilot screen (AID 869;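 active = inhibition over a set limit, the all-compound mean plus 3 SD, in both replicate runs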;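 note: 0% = DMSO wells with no growth and 100% = 10 µM 1-NA-PP1 with full growth; RAM network block rescues cells from 5-FOA so hits raise OD615 growth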); conditions: S. cerevisiae dse1pr::URA3 5-FOA growth, OD615, 2 d; at 10 µM; active compounds read high; strain carries analog-sensitive mutant Cbk1 kinase
[6] = RAM signaling pathway blockade in yeast – S. cerevisiae, Pdr1DBD-CYC8 efflux-inhibited sensitized strain, primary screen (AID 1298;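 active = RAM network inhibition above 8.4% in each of two replicates, 3 SD over the compound average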;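 note: 0% = DMSO untreated cells without growth and 100% = 10 µM 1-NA-PP1 full growth; higher means more yeast growth rescued from 5-FOA killing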); conditions: S. cerevisiae cbk1-as DSE1-URA3 strain, 5-FOA growth OD615, 2 d; at 50 µM; active compounds read high

O=S(=O)(Cc1ccccc1)N1CCc2ccccc2C1
inactive: growth inhibition [1] 2.65% | growth inhibition [2] -4.61% | viability increase [3] -0.66% | viability [4] 95.8% | inhibition [5] 3.92% | RAM network inhibition [6] 6.16%

O=C(NCc1cccnc1)NC1(C(F)(F)F)Oc2ccccc2O1
inactive: growth inhibition [1] 4.4% | growth inhibition [2] 5.9% | viability increase [3] -5.46% | viability [4] 67.2% | inhibition [5] 0.81% | RAM network inhibition [6] 3.16%

O=C(Cc1ccc(Cl)cc1)Nc1ccccc1CO
inactive: growth inhibition [1] 0.105% | growth inhibition [2] -1.33% | viability increase [3] 0.18% | viability [4] 101% | inhibition [5] 0.45% | RAM network inhibition [6] 5.48%

CCOC(=O)N1CCC(NC(=O)C(CC(C)C)NC(=O)C2CCCCC2)CC1 (stereo not given)
inactive: growth inhibition [1] -6.28% | growth inhibition [2] -1.08% | viability increase [3] -2.08% | viability [4] 100% | inhibition [5] 2.41% | RAM network inhibition [6] 1.8%

CCC1CCCCN1C(=O)Cn1c(=O)oc2ccccc21 (stereo not given)
inactive: growth inhibition [1] -8.32% | growth inhibition [2] -4.71% | viability increase [3] -2.07% | viability [4] 101% | inhibition [5] 1.96% | RAM network inhibition [6] 4.3%

O=C(C1CC1)N1CCc2cc(Br)cc(S(=O)(=O)NCCN3CCOCC3)c21
inactive: growth inhibition [1] -5.94% | growth inhibition [2] -6.43% | viability increase [3] -2.94% | viability [4] 94.7% | inhibition [5] 1.69% | RAM network inhibition [6] 2.57%

C=CCn1c(C)cc(C(=O)COc2nncc3ccccc23)c1C
inactive: growth inhibition [1] -10.3% | growth inhibition [2] -15% | viability increase [3] -2.37% | viability [4] 74.2% | inhibition [5] 2.32% | RAM network inhibition [6] 0.87%

COc1ccc(OC)c(NC(=O)C(CC(C)C)NC(=O)C2CCCCC2)c1 (stereo not given)
inactive: growth inhibition [1] -5.08% | growth inhibition [2] 11.6% | viability increase [3] -5.29% | viability [4] 86% | inhibition [5] 1.02% | RAM network inhibition [6] 3.18%

O=C(COc1ccccc1)NCCSc1ccccc1
inactive: growth inhibition [1] -10.4% | growth inhibition [2] -5.4% | viability increase [3] -2.23% | viability [4] 97.5% | inhibition [5] 1.55% | RAM network inhibition [6] 0.83%

CCN(CC)C(=O)CSc1nsc(SCC(=O)N(CC)CC)c1C#N
inactive: growth inhibition [1] -9.3% | growth inhibition [2] 6.27% | viability increase [3] -2.27% | viability [4] 95.3% | inhibition [5] 1.22% | RAM network inhibition [6] 6.13%

COc1ccc(N(CC(=O)NCc2ccco2)S(C)(=O)=O)cc1Cl
inactive: growth inhibition [1] -14.3% | growth inhibition [2] -4.89% | viability increase [3] -3.2% | viability [4] 91.7% | inhibition [5] 2.38% | RAM network inhibition [6] 6.11%

O=C(NCc1cccc(F)c1)c1noc2c1CCCC2
inactive: growth inhibition [1] -12.1% | growth inhibition [2] -19.5% | viability increase [3] -4.68% | viability [4] 32.7% | inhibition [5] 0.33% | RAM network inhibition [6] 3.14%

COc1cc2[nH]c(=O)n(CCCC(=O)N3CC=C(c4ccccc4)CC3)c(=O)c2cc1OC
inactive: growth inhibition [1] -11.3% | growth inhibition [2] -6.67% | viability increase [3] -4.59% | viability [4] 80.5% | inhibition [5] 0.355% | RAM network inhibition [6] 1.8%

Cc1ccc(S(=O)(=O)NC(=O)Nn2c(C)nnc2C)cc1
inactive: growth inhibition [1] -8.7% | growth inhibition [2] -6.25% | viability increase [3] -0.15% | viability [4] 102% | inhibition [5] 0.75% | RAM network inhibition [6] 4.31%

COc1ccc(S(=O)(=O)N(CCc2ccccc2)CC(=O)N2CCOCC2)cc1
inactive: growth inhibition [1] -7.4% | growth inhibition [2] -6.06% | viability increase [3] -4.39% | viability [4] 96.6% | inhibition [5] 0.965% | RAM network inhibition [6] -0.36%

COc1ccc(S(=O)(=O)Nc2ccc(S(=O)(=O)N3CCOCC3)cc2)cc1
inactive: growth inhibition [1] -3.87% | growth inhibition [2] -1.83% | viability increase [3] -1.49% | viability [4] 101% | inhibition [5] 1.18% | RAM network inhibition [6] 2.87%

CCCC(=O)c1cc(F)c(N2CCN(CCC#N)CC2)cc1C
inactive: growth inhibition [1] -9.06% | growth inhibition [2] -15.5% | viability increase [3] -0.66% | viability [4] 93.6% | inhibition [5] 2.97% | RAM network inhibition [6] 3.23%

COc1ccc(S(=O)(=O)N2CCCCC2C(=O)O)cc1OC (stereo not given)
inactive: growth inhibition [1] -7% | growth inhibition [2] -10.8% | viability increase [3] -0.69% | viability [4] 101% | inhibition [5] 2.17% | RAM network inhibition [6] 5.22%

c1coc(CNc2c3c(nc4ncnn24)CCCC3)c1
inactive: growth inhibition [1] 0.96% | growth inhibition [2] 6.76% | viability increase [3] -1.88% | viability [4] 93.1% | inhibition [5] -0.155% | RAM network inhibition [6] 1.39%

COCCNS(=O)(=O)c1ccc2c(c1)C(=O)c1cc(S(=O)(=O)NCCOC)ccc1-2
inactive: growth inhibition [1] -1.33% | growth inhibition [2] 0.015% | viability increase [3] -0.81% | viability [4] 96.4% | inhibition [5] 2.15% | RAM network inhibition [6] 3.45%

CCN(CC)S(=O)(=O)c1ccc2oc(C(=O)NCC3COc4ccccc4O3)c(C)c2c1 (stereo not given)
inactive: growth inhibition [1] -4.71% | growth inhibition [2] 1.48% | viability increase [3] -7.27% | viability [4] 56.5% | inhibition [5] 2.5% | RAM network inhibition [6] 4.96%

CCOC(=O)COc1cccc2c(=O)n(CC(=O)NCc3ccc4c(c3)OCO4)ccc12
inactive: growth inhibition [1] -18.3% | growth inhibition [2] -15.8% | viability increase [3] -5.67% | inhibition [5] 3.72% | RAM network inhibition [6] 6.61%
active: viability [4] 27.3%

CCCOC(=O)c1ccc(OCC(O)Cn2c(C)nc3ccccc32)cc1 (stereo not given)
inactive: growth inhibition [1] -11.1% | growth inhibition [2] -3.87% | viability increase [3] -1.73% | viability [4] 57.2% | inhibition [5] 0.99% | RAM network inhibition [6] 6.95%

Cc1ccc(-c2nc(-c3ccccn3)no2)cc1
active: viability [4] 24.4%
inactive: growth inhibition [1] 1.26% | growth inhibition [2] 10.2% | viability increase [3] -5.02% | inhibition [5] -0.485% | RAM network inhibition [6] 1.82%

COc1cc2c(cc1NC(=O)c1ccco1)CCCC2
inactive: growth inhibition [1] 3.87% | growth inhibition [2] -4.68% | viability increase [3] -6.9% | viability [4] 81.1% | inhibition [5] 2.06% | RAM network inhibition [6] 2.56%

CCCCS(=O)CC(CS(=O)CCCC)OC(=O)c1ccc(C)cc1 (stereo not given)
inactive: growth inhibition [1] -10.6% | growth inhibition [2] -7.7% | viability increase [3] -1.14% | viability [4] 96.3% | inhibition [5] 1.73% | RAM network inhibition [6] 0.87%

COC(=O)CCc1nc2ccccc2[nH]c1=O
inactive: growth inhibition [1] -6.03% | growth inhibition [2] -5.04% | viability increase [3] -0.31% | viability [4] 100% | inhibition [5] 1.4% | RAM network inhibition [6] 2.15%

CN(CC1CCCO1)S(=O)(=O)c1ccc(C(=O)Nc2nc3cc4c(cc3s2)OCO4)cc1 (stereo not given)
inactive: growth inhibition [1] -9.44% | growth inhibition [2] -15.3% | viability increase [3] -4.33% | viability [4] 35.8% | inhibition [5] 2.66% | RAM network inhibition [6] 4.04%

CS(=O)(=O)NCCSCc1ccc(Cl)cc1
inactive: growth inhibition [1] -8.71% | growth inhibition [2] -3.54% | viability increase [3] -0.89% | viability [4] 97.9% | inhibition [5] 1.62% | RAM network inhibition [6] 4.47%

CCOC(=O)N1CCN(C(=O)c2ccc(CN(c3ccc(C)c(C)c3)S(C)(=O)=O)cc2)CC1
inactive: growth inhibition [1] -11.1% | growth inhibition [2] -1.85% | viability increase [3] -2.96% | viability [4] 99.4% | inhibition [5] 0.115% | RAM network inhibition [6] 5.73%

COc1cc(C(=O)NCc2ccc3c(c2)OCO3)ccc1OCc1c(C)noc1C
inactive: growth inhibition [1] 2.15% | growth inhibition [2] -2.32% | viability increase [3] -1.5% | viability [4] 95.1% | inhibition [5] 2.5% | RAM network inhibition [6] 3.79%

Cc1cc(OCCCCCNCCO)ccc1Cl
inactive: growth inhibition [1] -5.31% | growth inhibition [2] -3.71% | viability increase [3] -4.62% | viability [4] 78% | inhibition [5] 2.05% | RAM network inhibition [6] 1.6%

CCN(CC)S(=O)(=O)c1ccc2oc(C(=O)NCc3ccc(F)cc3)c(C)c2c1
inactive: growth inhibition [1] -10.9% | growth inhibition [2] 12.4% | viability increase [3] -6.59% | viability [4] 60.6% | inhibition [5] 1.37% | RAM network inhibition [6] 7.7%

c1cncc(CNc2nc(N3CCOCC3)nc(N3CCOCC3)n2)c1
inactive: growth inhibition [1] -10.4% | growth inhibition [2] 1.83% | viability increase [3] -2.97% | viability [4] 91.8% | inhibition [5] 1.27% | RAM network inhibition [6] 1.95%

C#CCN1C(=O)C(O)(CC(=O)c2ccc(OC)c(OC)c2)c2ccccc21 (stereo not given)
inactive: growth inhibition [1] 2.17% | growth inhibition [2] 0.69% | viability increase [3] -5.17% | viability [4] 48% | inhibition [5] 1.62% | RAM network inhibition [6] 1.98%

Cc1nc2nc(SCC(=O)N3CCOCC3)nn2c(C)c1Cc1ccccc1
inactive: growth inhibition [1] -0.01% | growth inhibition [2] 1.59% | viability increase [3] -3.4% | viability [4] 95.5% | inhibition [5] 1.7% | RAM network inhibition [6] 0.77%

Cc1cc(S(=O)(=O)N2CCN(Cc3ccc4c(c3)OCO4)CC2)cc(C)c1N1CCCC1=O
inactive: growth inhibition [1] -10.6% | growth inhibition [2] -19.3% | viability increase [3] -3.13% | viability [4] 53.6% | inhibition [5] -0.21% | RAM network inhibition [6] 0.73%

c1ccc(CSc2nnc3c(n2)OC(c2ccco2)Nc2ccccc2-3)cc1 (stereo not given)
inactive: growth inhibition [1] -10.6% | growth inhibition [2] 2.27% | viability increase [3] -4.19% | viability [4] 88.8% | inhibition [5] 0.38% | RAM network inhibition [6] 7.16%

Cc1ccc(NC(=O)CC2SC3=NCCN3C2=O)cc1 (stereo not given)
inactive: growth inhibition [1] 3.71% | growth inhibition [2] 10.6% | viability increase [3] 3.08% | viability [4] 96.1% | inhibition [5] 1.66% | RAM network inhibition [6] 1.49%

COc1ccc(OC)c(N(CC(=O)Nc2ccc3c(c2)OCO3)S(=O)(=O)c2ccccc2)c1
inactive: growth inhibition [1] -11.4% | growth inhibition [2] -2.2% | viability increase [3] -2.35% | viability [4] 67.9% | inhibition [5] 3.23% | RAM network inhibition [6] 9.99%
